The EternaBench riboswitch data

Test system: MS2 coat protein
Assay: apparent Kd, MS2 coat protein; higher = weaker binding; RNA-MaP array; FMN 200 µM where present
Method in brief: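 Green signal from SNAP-549-labelled MS2 coat protein was normalised to red-channel RNA signal and to the median Fmax of control clusters. The protein was titrated from 0.7 or 1.5 nM, doubling to 3 µM, without and then with constant ligand, over designs transcribed by stalled E. coli RNA polymerase on Illumina sequencing-chip clusters, in 100 mM Tris-HCl pH 7.5, 80 mM KCl, 4 mM MgCl2, BSA, DTT, yeast tRNA and Tween-20. The apparent Kd is the median of filtered per-cluster binding-curve fits.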

[1] = designed as: ON switch for flavin mononucleotide, no ligand
[2] = ligand present: flavin mononucleotide, designed as: ON switch for flavin mononucleotide
[3] = designed as: OFF switch for flavin mononucleotide, no ligand
[4] = ligand present: flavin mononucleotide, designed as: OFF switch for flavin mononucleotide

Sequence: GGACGUCACAUGAACAUGAGGAUCACCCAUGUAAAUUCUCAUGAGGAUAUGGAACCUAAUUGGUUCCAGAAGGCAUGGACGUCC
- apparent Kd [1]: 1270 nM
- apparent Kd [2]: 381 nM

Sequence: GGACGUCACAUUAACAUGAGGAUCACCCAUGUCUCUAGACAUGAGGAUAUGGAUCCUAAUUGGAUCCAGAAGGCAUGGACGUCC
- apparent Kd [1]: 1030 nM
- apparent Kd [2]: 143 nM

Sequence: GGACGUCAGAUUAACAUGAGGAUCACCCAUGUCUUUUGACAUGAGGAUAUGCAUCCUAAUUGGAUGCAGAAGGCAUGGACGUCC
- apparent Kd [1]: 1020 nM
- apparent Kd [2]: 84 nM

Sequence: GGACGUCAGAUUAACAUGAGGAUCACCCAUGUCUUUUGACAUGAGGAUAUGGUUGGUAAUUCCAACCAGAAGGCAUGGACGUCC
- apparent Kd [1]: 1100 nM
- apparent Kd [2]: 125 nM

Sequence: GGAGACCUCAUAGGAUAUGCUGGACUUUGUCCAGCAGAAGGGUGAAAACAUGAGGAUCACCCAUGUAUGGUCUCCAAAUUUAAU
- apparent Kd [1]: 992 nM
- apparent Kd [2]: 327 nM

Sequence: GGAGAGUCAGGAUAUACAUGAGGAUCACCCAUGUUGGAAAGUGGAGGGACGGGAGUCCGUAGAAGGGACGAGAG
- apparent Kd [3]: 34.4 nM
- apparent Kd [4]: 27.7 nM

Sequence: GGAGCAACAUGAGGAUCACCCAUGUAGGAUAUCGCUAUUGUAAUCAUGAAACAUGAUUACAAUAGCGAGAAGGACAUAUGCUCC
- apparent Kd [3]: 6.02 nM
- apparent Kd [4]: 9.16 nM

Sequence: GGAGCACACAUUCACAUGAGGAUCACCCAUGUCAAAAGACAUGAGGAUAUGGAUCCGAAAAGGAUCCAGAAGGCAUGGUGCUCC
- apparent Kd [1]: 483 nM
- apparent Kd [2]: 25.5 nM

Sequence: GGAGCACGCACAGGAUAUCCGGCGGCGCUCGUCGGAGAAGGGUGACAUGAGGAUCACCCAUGUACGUGCAACUUAGUUUAAGAG
- apparent Kd [1]: 37.1 nM
- apparent Kd [2]: 29.6 nM

Sequence: GGAGGACAUGAGGAUCACCCAUGUGGAUGAUCGCUAGGAUAUGCGUGCGGGAGGAGUGGUGCAGAAGGAGUGGGAU
- apparent Kd [1]: 350 nM
- apparent Kd [2]: 272 nM

Sequence: GGAGGACGAAACAUGAGGAUCACCCAUGUGUUAUAAUUAAUAUAGGAUAUGUUUAUACUUUUUGGGCAGAAGGAUGAUAAUGCC
- apparent Kd [1]: 19.6 nM
- apparent Kd [2]: 16.1 nM

Sequence: GGAGGAGGUGUAGGAUAUAUAGAGGAGGGAGGGAUAGAAGGACAUGAGGAUCACCCAUGUGAGGAGGAGGAGGGAGGGAGGAGG
- apparent Kd [3]: 13.4 nM
- apparent Kd [4]: 11.9 nM

Sequence: GGAUACAUACAGAAGGAUAUGAGAACAAAGACAUGAGGAUCACCCAUGUACAAAAGGUGGAACAAUCAGAAGGUCUAAACAACAAA
- apparent Kd [1]: 72.2 nM
- apparent Kd [2]: 61.2 nM

Sequence: GGAUAGGACAGAGGAUAUACAGAUAGGAUCUACUAUCAAACAGUCCUAACAUGAGGAUCACCCAUGUAGAAGGCUGUCCUAUCG
- apparent Kd [3]: 21.7 nM
- apparent Kd [4]: 80.3 nM

Sequence: GGAUAGGACAGAGGAUAUACGAGCUAGAGAUACUAGCAAAAUUUCCUCACAUGAGGAUCACCCAUGUAGAAGGCUGUCCUAUCG
- apparent Kd [3]: 17.5 nM
- apparent Kd [4]: 536 nM

Sequence: GGAUAGGACAGAGGAUAUACGUGCUAGAGAUACUAGCAAAAUUUCAUCACAUGAGGAUCACCCAUGUAGAAGGCUGUCCUAUCG
- apparent Kd [3]: 4.81 nM
- apparent Kd [4]: 8.63 nM

Sequence: GGAUAGGACAGAGGAUAUACGUGCUAGAGAUACUAGCAAAAUUUCCGCACAUGAGGAUCACCCAUGUAGAAGGCUGUCCUAUCG
- apparent Kd [3]: 5.82 nM
- apparent Kd [4]: 9.26 nM

Sequence: GGAUAGGACAGAGGAUAUACGUGCUAGAGAUACUAGCAAAAUUUCCUAACAUGAGGAUCACCCAUGUAGAAGGCUGUCCUAUCG
- apparent Kd [3]: 6.61 nM
- apparent Kd [4]: 13.3 nM

Sequence: GGAUAGGACAGAGGAUAUACGUGCUAGAGAUACUAGCAAAAUUUCCUCACAUGAGGAUCACCCAUGUAGAAGGCAGUCCUAUCG
- apparent Kd [3]: 4.95 nM
- apparent Kd [4]: 7.33 nM

Sequence: GGAUAGGACAGAGGAUAUACGUGCUAGAGAUACUAGCAAAAUUUCCUCACAUGAGGAUCACCCAUGUAGAAGGCCGUCCUAUCG
- apparent Kd [3]: 6.02 nM
- apparent Kd [4]: 19.7 nM

Sequence: GGAUAGGACAGAGGAUAUACGUGCUAGAGAUACUAGCAAAAUUUCCUCACAUGAGGAUCACCCAUGUAGAAGGCUGUCCCAUCG
- apparent Kd [3]: 15.3 nM
- apparent Kd [4]: 327 nM

Sequence: GGAUAGGACAGAGGAUAUACGUGCUAGAGAUACUAGCAAAAUUUCCUCACAUGAGGAUCACCCAUGUAGAAGGCUGUCCUUUCG
- apparent Kd [3]: 17.9 nM
- apparent Kd [4]: 473 nM
